The values that follow come from ChEMBL document CHEMBL1137792, “The immobilization of gossypol derivative on N-polyvinylpyrrolidone increases its water solubility and modifies membrane-active properties” (J Med Chem, 2009).

The nature of data set [1]: Drug binding to Wistar rat liver mitochondrial membrane assessed as [14C] labeled megosin after 5 mins. As to conditions: in vitro; call rule not given here. The data set is classed as ADME, tissue-based. The procedure, abridged: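 Mitochondria (10 mg protein/mL) incubated with 14C-labeled compound (10 nmol/mg protein, 9.45 mCi/mmol) plus 50-fold unlabeled (500 nmol/mg) at 22 °C with stirring; vacuum filtration through nitrocellulose, two water rinses, filters dried 24 h and counted by liquid scintillation; bound label expressed as cpm and % of total radioactivity. Mean ± SEM, n=12.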

The nature of data set [2]: Effect on nonenergized Wistar rat liver mitochondrial membrane permeability assessed as increase in permeability to potassium ion at 20 uM. The data set is classed as ADME, mitochondria, Mitochondria. The procedure, abridged: (§1)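 Passive swelling of nonenergized rat liver mitochondria (1.0 mg/mL protein) in iso-osmotic nitrate media, Tris-HNO3 pH 7.4, rotenone 0.33 μg/mL, 25 °C, stirred: KNO3 120 mM; Mg2+ and Ba2+ 80 mM; Ca2+ 40 mM with 120 mM sucrose. Absorbance decrease at 520 nm followed; swelling rates normalised to the K+ rate set as 1. Five recordings.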

The nature of data set [3]: Toxicity in human erythrocytes assessed as reduction of membrane fluidity by fluorescent anisotropy. The data set is classed as cell-based. As to conditions: erythrocyte. The procedure, abridged:
(§2)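 Human erythrocyte ghosts (hypotonic Tris-HCl/EDTA lysis) diluted in PBS pH 7.4, 2 min at 37 °C with compound (0.05-0.75 μM final), then DPH 1 μM final, 15 min dark at room temperature; steady-state anisotropy, excitation 348/emission 426 nm; ratio to no-compound control (Ai/A0). Mean ± SEM, n=8.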

A short description of data set [4]: Effect on nonenergized Wistar rat liver mitochondrial membrane permeability assessed as increase in permeability to Ba2+ ion at 20 uM. The data set is classed as ADME, mitochondria, Mitochondria. The procedure, abridged: as §1
Data set [5] can be described thus: Decrease in Wistar rat liver mitochondrial membrane fluidity assessed as rotational correlation times of spin probe at 0.15 uM by ESR. The data set is classed as ADME, mitochondria, Mitochondria. The procedure, abridged:
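ESR of rat liver mitochondria (1 mg/mL protein) in 145 mM KCl, 10 mM Tris-HCl pH 7.4 with nitroxide spin probe added in ethanol to 10^-6 M final; 2 min incubation with compound (range 0.025-0.3 μM) before spectra; rotational correlation time τc derived. Mean ± SEM, n=9, three independent experiments.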

A short description of data set [6]: Effect on nonenergized Wistar rat liver mitochondrial membrane permeability assessed as increase in permeability to Ca2+ ion at 20 uM. The data set is classed as ADME, mitochondria, Mitochondria. The procedure, abridged: as §1
The nature of data set [7]: Toxicity in human erythrocytes assessed as reduction of membrane fluidity at 0.4 uM by fluorescent anisotropy relative to untreated control. The data set is classed as cell-based. The note with it: erythrocyte. Summed up:
as §2

Data set [8] in a line: Effect on nonenergized Wistar rat liver mitochondrial membrane permeability assessed as increase in permeability to Mg2+ ion at 20 uM. The data set is classed as ADME, mitochondria, Mitochondria. The procedure, abridged:
as §1

Data set [9] can be described thus: Toxicity in Wistar rat erythrocytes assessed as induction of hemolysis at 50 uM. The data set is classed as cell-based, Erythrocyte. The note with it: read-out: Activity. The procedure, abridged:
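Freshly isolated, washed rat erythrocytes as 2% suspension in 140 mM NaCl, 10 mM Tris-citrate, 1 mM EDTA, pH 7.5, incubated 30 min at 37 °C with compound (20-100 μM range); spun at 1000g, supernatant OD540 read against water-lysed cells as 100%. Mean ± SEM, n=9.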

As to `Cc1cc2c(c(O)c1-c1c(C)cc3c(c1O)/C(=C/NCCS(=O)(=O)[O-])C(=O)C(O)=C3C(C)C)/C(=C/NCCS(=O)(=O)[O-])C(=O)C(O)=C2C(C)C.[Na+].[Na+]` [MEGOSIN], the Drug uptake in [1] came to 88.2%. Further, the Activity entry in data set [2] was “Active”; in [3] it was “Dose-dependent effect”; in [4] it was “Active”; in data set [5] it was 32.1 ×10⁻¹⁰ s; in data set [6], “Active”; in data set [8], “Active”. In addition, in data set [7], the “fold change (FC)” value stood at 1.83. Also, the hemolysis at 50 µM in [9] came out at 68%.
